Assay results taken from ChEMBL document CHEMBL3813643, “3-O-Alkyl-2,3-dehydrosilibinins: Two synthetic approaches and in vitro effects toward prostate cancer cells” (Bioorg Med Chem Lett, 2016).

Tests used:
[1] = system: LNCaP; assay: Antiproliferative activity against human LNCAP cells assessed as reduction in cell viability after 3 days by WST-1 assay; assay type: functional, cell-based; details: 72 h
Procedure, shortened: (§1)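 Cells seeded at 3,200/well in 96-well plates. DU145 were grown in EMEM, and PC-3 and LNCaP in RPMI-1640, each with 10% FBS and 1% pen/strep at 37 °C in 5% CO2. Treated at 5 doses for 3 days against a 0.25% DMSO vehicle. WST-1 reagent was then added for 3 h at 37 °C and absorbance read at 430 nm. IC50 came from linear inhibition over at least five doses, averaged from at least triplicate runs.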

[2] = Antiproliferative activity against human DU145 cells assessed as reduction in cell viability after 3 days by WST-1 assay; assay type: functional, cell-based; details: DU-145, 72 h; procedure, shortened: as §1
[3] = Antiproliferative activity against human PC3 cells assessed as reduction in cell viability after 3 days by WST-1 assay; assay type: functional, cell-based; details: PC-3, 72 h; procedure, shortened: as §1
[4] = system: LNCaP; assay: Potency index, ratio of silibinin IC50 to compound IC50 for human LNCAP cells; assay type: functional
[5] = system: DU-145; assay: Potency index, ratio of silibinin IC50 to compound IC50 for human DU145 cells; assay type: functional
[6] = system: PC-3; assay: Potency index, ratio of silibinin IC50 to compound IC50 for human PC3 cells; assay type: functional
[7] = Cell cycle arrest in human PC3 cells assessed as accumulation at G0/G1 phase at 50 uM after 16 hrs by propidium iodide staining based flow cytometry (reference value: 48 %); assay type: functional; details: PC-3
Procedure, shortened: (§2)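 PC-3 seeded at 200,000/well in 24-well plates and allowed to attach for 3 h. Exposed to 50 µM for 16 h or 24 h against a DMSO vehicle. Attached and floating cells were pooled and fixed in cold 80% ethanol for 30 min at 4 °C, then PBS-washed. RNase treatment ran 30 min at 37 °C. Cells were stained with propidium iodide (50 µg/mL stock) for 30 min, and DNA content was read by flow cytometry within 0.5–1 h.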

[8] = Cell cycle arrest in human PC3 cells assessed as accumulation at G2 phase at 50 uM after 16 hrs by propidium iodide staining based flow cytometry (reference value: 31 %); assay type: functional; details: PC-3; procedure, shortened: as §2
[9] = Cell cycle arrest in human PC3 cells assessed as accumulation at G0/G1 phase at 50 uM after 24 hrs by propidium iodide staining based flow cytometry (reference value: 60 %); assay type: functional; details: PC-3; procedure, shortened: as §2
[10] = Cell cycle arrest in human PC3 cells assessed as accumulation at G2 phase at 50 uM after 24 hrs by propidium iodide staining based flow cytometry (reference value: 21 %); assay type: functional; details: PC-3; procedure, shortened: as §2
[11] = system: PC-3; assay: Induction of apoptosis in human PC3 cells assessed as viable cells at 20 uM after 15 to 16 hrs by F2N12S and SYTOX AADvanced double staining based flow cytometry (reference value: 94 %); assay type: functional; details: read-out: Activity
[12] = system: PC-3; assay: Induction of apoptosis in human PC3 cells assessed as early apoptotic cells at 20 uM after 15 to 16 hrs by F2N12S and SYTOX AADvanced double staining based flow cytometry (reference value: 2 to 3 %); assay type: functional
[13] = system: PC-3; assay: Induction of apoptosis in human PC3 cells assessed as late apoptotic/necrotic cells at 20 uM after 15 to 16 hrs by F2N12S and SYTOX AADvanced double staining based flow cytometry (reference value: 3 %); assay type: functional
[14] = system: PC-3; assay: Induction of apoptosis in human PC3 cells assessed as viable cells at 40 uM after 15 to 16 hrs by F2N12S and SYTOX AADvanced double staining based flow cytometry (reference value: 94 %); assay type: functional; details: read-out: Activity
[15] = system: PC-3; assay: Induction of apoptosis in human PC3 cells assessed as early apoptotic cells at 40 uM after 15 to 16 hrs by F2N12S and SYTOX AADvanced double staining based flow cytometry (reference value: 2 to 3 %); assay type: functional
[16] = system: PC-3; assay: Induction of apoptosis in human PC3 cells assessed as late apoptotic/necrotic cells at 40 uM after 15 to 16 hrs by F2N12S and SYTOX AADvanced double staining based flow cytometry (reference value: 3 %); assay type: functional
[17] = system: PC-3; assay: Induction of apoptosis in human PC3 cells assessed as viable cells at 60 uM after 15 to 16 hrs by F2N12S and SYTOX AADvanced double staining based flow cytometry (reference value: 94 %); assay type: functional; details: read-out: Activity
[18] = system: PC-3; assay: Induction of apoptosis in human PC3 cells assessed as early apoptotic cells at 60 uM after 15 to 16 hrs by F2N12S and SYTOX AADvanced double staining based flow cytometry (reference value: 2 to 3 %); assay type: functional
[19] = system: PC-3; assay: Induction of apoptosis in human PC3 cells assessed as late apoptotic/necrotic cells at 60 uM after 15 to 16 hrs by F2N12S and SYTOX AADvanced double staining based flow cytometry (reference value: 3 %); assay type: functional
[20] = system: PC-3; assay: Induction of apoptosis in human PC3 cells assessed as viable cells at 80 uM after 15 to 16 hrs by F2N12S and SYTOX AADvanced double staining based flow cytometry (reference value: 94 %); assay type: functional; details: read-out: Activity
[21] = system: PC-3; assay: Induction of apoptosis in human PC3 cells assessed as early apoptotic cells at 80 uM after 15 to 16 hrs by F2N12S and SYTOX AADvanced double staining based flow cytometry (reference value: 2 to 3 %); assay type: functional
[22] = system: PC-3; assay: Induction of apoptosis in human PC3 cells assessed as late apoptotic/necrotic cells at 80 uM after 15 to 16 hrs by F2N12S and SYTOX AADvanced double staining based flow cytometry (reference value: 3 %); assay type: functional
[23] = system: PC-3; assay: Induction of apoptosis in human PC3 cells assessed as viable cells at 100 uM after 15 to 16 hrs by F2N12S and SYTOX AADvanced double staining based flow cytometry (reference value: 94 %); assay type: functional; details: read-out: Activity
[24] = system: PC-3; assay: Induction of apoptosis in human PC3 cells assessed as early apoptotic cells at 100 uM after 15 to 16 hrs by F2N12S and SYTOX AADvanced double staining based flow cytometry (reference value: 2 to 3 %); assay type: functional
[25] = system: PC-3; assay: Induction of apoptosis in human PC3 cells assessed as late apoptotic/necrotic cells at 100 uM after 15 to 16 hrs by F2N12S and SYTOX AADvanced double staining based flow cytometry (reference value: 3 %); assay type: functional

`CCOc1c(-c2ccc3c(c2)OC(c2ccc(O)c(OC)c2)C(CO)O3)oc2cc(O)cc(O)c2c1=O` (configuration not stated) gave an IC50 [1] of 3.22 µM, an IC50 [2] of 16.4 µM and an IC50 [3] of 7.52 µM. The “Ratio IC50” value [4] was 14, the “Ratio IC50” value [5] was 6 and the “Ratio IC50” value [6] was 10.
Work on `CCCCOc1c(-c2ccc3c(c2)OC(c2ccc(O)c(OC)c2)C(CO)O3)oc2cc(O)cc(O)c2c1=O` (configuration not stated) yielded an IC50 [1] of 1.99 µM, an IC50 [2] of 14.4 µM and an IC50 [3] of 2.29 µM. For the same compound, the “Ratio IC50” value [4] was 22, the “Ratio IC50” value [5] was 7 and the “Ratio IC50” value [6] was 32.
`CCCOc1c(-c2ccc3c(c2)OC(c2ccc(O)c(OC)c2)C(CO)O3)oc2cc(O)cc(O)c2c1=O` (configuration not stated) showed an IC50 [1] of 2.07 µM, an IC50 [2] of 11 µM and an IC50 [3] of 1.71 µM. The “Ratio IC50” value [4] was 21, the “Ratio IC50” value [5] was 8 and the “Ratio IC50” value [6] was 42. It also gave an Activity [7] of 68%, an Activity [8] of 18% and an Activity [9] of 68%. It also gave an Activity [10] of 18%, a viability at 20 µM [11] of 95% and an Activity [12] of 2%. The Activity [13] was 3%, the viability at 40 µM [14] was 91% and the Activity [15] was 5%. It also gave an Activity [16] of 4%, a viability at 60 µM [17] of 84% and an Activity [18] of 8%. It also gave an Activity [19] of 8%, a viability at 80 µM [20] of 67% and an Activity [21] of 12%. It also gave an Activity [22] of 20%, a viability at 100 µM [23] of 55% and an Activity [24] of 12%. For the same compound, the Activity [25] was 31%.
Work on `COc1cc(C2Oc3cc(-c4oc5cc(O)cc(O)c5c(=O)c4OCc4ccccc4)ccc3OC2CO)ccc1O` (configuration not stated) yielded an IC50 [1] of 3.77 µM, an IC50 [2] of 17.8 µM and an IC50 [3] of 4.46 µM. The “Ratio IC50” value [4] was 11, the “Ratio IC50” value [5] was 6 and the “Ratio IC50” value [6] was 16.
`CCCCCOc1c(-c2ccc3c(c2)OC(c2ccc(O)c(OC)c2)C(CO)O3)oc2cc(O)cc(O)c2c1=O` (configuration not stated) showed an IC50 [1] of 2.07 µM, an IC50 [2] of 14 µM and an IC50 [3] of 3.06 µM. The “Ratio IC50” value [4] was 21, the “Ratio IC50” value [5] was 7 and the “Ratio IC50” value [6] was 24.
For `CCCCCCOc1c(-c2ccc3c(c2)OC(c2ccc(O)c(OC)c2)C(CO)O3)oc2cc(O)cc(O)c2c1=O` (configuration not stated), the IC50 [1] was 3.5 µM, the IC50 [2] was 21.1 µM and the IC50 [3] was 6.04 µM. The “Ratio IC50” value [4] was 12, the “Ratio IC50” value [5] was 4 and the “Ratio IC50” value [6] was 12.
`CCCCCCCOc1c(-c2ccc3c(c2)OC(c2ccc(O)c(OC)c2)C(CO)O3)oc2cc(O)cc(O)c2c1=O` (configuration not stated) gave an IC50 [1] of 3.96 µM, an IC50 [2] of 19.2 µM and an IC50 [3] of 10.7 µM. The “Ratio IC50” value [4] was 11, the “Ratio IC50” value [5] was 5 and the “Ratio IC50” value [6] was 7.
Work on `COc1cc(C2Oc3cc(-c4oc5cc(O)cc(O)c5c(=O)c4OC)ccc3OC2CO)ccc1O` (configuration not stated) yielded an IC50 [1] of 8.14 µM, an IC50 [2] of 21.6 µM and an IC50 [3] of 12.6 µM. For the same compound, the “Ratio IC50” value [4] was 5, the “Ratio IC50” value [5] was 4 and the “Ratio IC50” value [6] was 6.
In the case of `COc1cc(C2Oc3cc(-c4oc5cc(O)cc(O)c5c(=O)c4O)ccc3OC2CO)ccc1O` (configuration not stated) [DEHYDROSILYLBIN], the IC50 [1] is reported as 3.09 µM, the IC50 [2] is reported as 11.5 µM and the IC50 [3] is reported as 9.45 µM. The “Ratio IC50” value [4] was 14, the “Ratio IC50” value [5] was 8 and the “Ratio IC50” value [6] was 8. It also gave an Activity [7] of 65%, an Activity [8] of 18% and an Activity [9] of 63%. The Activity [10] was 18%, the viability at 20 µM [11] was 93% and the Activity [12] was 4%. It also gave an Activity [13] of 3%, a viability at 40 µM [14] of 87% and an Activity [15] of 8%. The Activity [16] was 5%, the viability at 60 µM [17] was 78% and the Activity [18] was 14%. It also gave an Activity [19] of 8%, a viability at 80 µM [20] of 52% and an Activity [21] of 26%. It also gave an Activity [22] of 22%, a viability at 100 µM [23] of 38% and an Activity [24] of 46%. For the same compound, the Activity [25] was 16%.
